Source: PMC8530377 (Journal of medicinal chemistry, 2021)

Key:
mice [1] = assay: Respiratory rate, CLAMS; type: in vivo, mouse
mice [2] = assay: Locomotor effect, CLAMS; type: in vivo, mouse
C57BL/6J mice [3] = settings: sc; cited from earlier work
C57BL/6J mice [4] = settings: mouse, in vivo
hMOR (GoA and GoB) = hMOR (GoA and GoB) (Homo sapiens, UniProt P35372); assay: cell-based; settings: read-out: Emax at GoA and GoB
[5] = system: GABAA receptor-mediated IPSCs in VTA neurons; assay: Whole cell electrophysiology, evoked IPSCs in VTA neurons of acute brain slices; type: cell-based, rat; settings: 10 μM; compared to 5 μM DAMGO and 10 μM morphine
murine MOR = murine MOR (Mus musculus, UniProt P42866); assay: BRET-based Nb33 recruitment assay, mMOR; type: cell-based; settings: for Nb33 recruitment efficacy at murine MOR: HEK293-T cells, compared to DAMGO
Sequence of murine MOR (P42866 whole entry): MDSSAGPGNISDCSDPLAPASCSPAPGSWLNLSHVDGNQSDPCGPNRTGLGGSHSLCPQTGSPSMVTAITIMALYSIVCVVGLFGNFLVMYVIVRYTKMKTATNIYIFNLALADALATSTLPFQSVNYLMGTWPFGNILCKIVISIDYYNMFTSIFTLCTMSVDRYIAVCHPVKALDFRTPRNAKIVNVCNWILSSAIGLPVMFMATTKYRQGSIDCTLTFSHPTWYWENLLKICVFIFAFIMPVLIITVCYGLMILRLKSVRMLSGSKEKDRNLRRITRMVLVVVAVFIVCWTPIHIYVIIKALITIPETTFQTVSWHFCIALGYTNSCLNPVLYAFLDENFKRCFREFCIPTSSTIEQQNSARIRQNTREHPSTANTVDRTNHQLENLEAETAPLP

hMOR (β-arrestin1) = hMOR (β-arrestin1) (Homo sapiens, UniProt P35372); type: cell-based
Sequence of hMOR (β-arrestin1) (P35372 whole entry): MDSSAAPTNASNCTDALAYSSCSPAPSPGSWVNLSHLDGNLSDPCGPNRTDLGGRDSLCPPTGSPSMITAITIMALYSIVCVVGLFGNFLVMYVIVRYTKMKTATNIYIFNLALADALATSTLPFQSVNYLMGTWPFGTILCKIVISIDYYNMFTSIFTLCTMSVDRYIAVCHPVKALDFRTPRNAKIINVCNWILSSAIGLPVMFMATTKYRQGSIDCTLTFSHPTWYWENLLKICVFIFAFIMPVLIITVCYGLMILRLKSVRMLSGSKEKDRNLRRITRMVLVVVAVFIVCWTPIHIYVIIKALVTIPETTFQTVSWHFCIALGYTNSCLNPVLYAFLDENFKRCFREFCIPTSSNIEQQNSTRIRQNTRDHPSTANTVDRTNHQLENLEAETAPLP

hMOR (β-arrestin2) = hMOR (β-arrestin2) (Homo sapiens, UniProt P35372); assay: cell-based; settings: for Emax: read-out: β-arrestin2 recruitment Emax (BRET)
Sequence of hMOR (β-arrestin2) (P35372 whole entry): as above

hMOR (Gi-1) = hMOR (Gi-1) (Homo sapiens, UniProt P35372); assay: cell-based; settings: for Emax: read-out: Gi-1 Emax
Sequence of hMOR (Gi-1) (P35372 whole entry): as above

hMOR (Gz) = hMOR (Gz) (Homo sapiens, UniProt P35372); assay: cell-based; settings: read-out: Emax at Gz
Sequence of hMOR (Gz) (P35372 whole entry): as above

hMOR (human MOR) = hMOR (human MOR) (Homo sapiens, UniProt P35372); assay: biochemical; type: binding
Sequence of hMOR (human MOR) (P35372 whole entry): as above

MOR = settings: cited from earlier work
hMOR = hMOR (Homo sapiens, UniProt P35372); assay: cell-based
Sequence of hMOR (P35372 whole entry): as above

DOR = assay: BRET Gi-1 activation assay at DOR; type: cell-based
In short: (§1)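 Cells were plated in 6-well dishes (700,000–800,000 cells/well) or 10 cm dishes and transfected 2–4 h later with receptor:Gα-RLuc8:Gβ:Gγ-GFP2 at 1:1:1:1. The next day they were replated on poly-D-lysine 96-well plates (30,000–50,000 cells/well). One day later, in HBSS + 20 mM HEPES pH 7.4 with coelenterazine 400a, cells equilibrated 5 min, then drug 5 min. BRET2 ratio was GFP2 (510 nm)/RLuc8 (395 nm), sixth of six serial reads.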

KOR = assay: BRET Gi-1 activation assay at KOR; type: cell-based
In short: as §1

[6] = system: MOR KO, KOR KO and DOR KO mice; assay: 55 °C tail withdrawal antinociception in opioid receptor knock-out mice; type: in vivo, mouse; settings: 10 mg/kg, sc, relative to WT
[7] = 45 mg/kg, sc (15-fold antinociceptive ED50)

Sequence of hMOR (GoA and GoB) (P35372 whole entry): as above

## CN1CC[C@]23c4c5ccc(O)c4O[C@H]2[C@@H](O)C=C[C@H]3[C@H]1C5 [morphine, reference compound]
Mice [1]; 30 mg/kg, sc
  respiratory effects (breath rate): significant respiratory depression for 60 min
Mice [2]; 10 and 30 mg/kg, sc (5-fold and 15-fold ED50)
  locomotor effect: hyperlocomotion effects
C57BL/6J mice [3]
  antinociception ED50 (95% CI), literature: 2.48 (1.57–3.87) mg/kg
C57BL/6J mice [4]
  place conditioning (CPP/CPA): showed CPP

## CC[C@@H]1CN2CC[C@@]3(O)C(=Nc4cccc(C)c43)[C@@H]2C[C@@H]1/C(=C\OC)C(=O)OC [Compound 5, Methyl(E)-2-((2S,3S,7aS,12bS)-3-ethyl-7a-hydroxy-8-methyl-1,2,3,4,6,7,7a,12b-octahydroindolo[2,3-a]quinolizin-2-yl)-3-methoxyacrylate]
hMOR (GoA and GoB)
  Emax: 63 to 75%
[5]
  mean inhibition of evoked IPSCs: smaller
Murine MOR
  Nb33 recruitment efficacy at murine MOR: 15–18%
hMOR (β-arrestin1)
  β-arrestin1 recruitment (BRET), words: failed to show recruitment
hMOR (β-arrestin2)
  β-arrestin2 recruitment (BRET), words: not measurable
  Emax: < 10%
hMOR (Gi-1)
  Emax: 60 to 70%
hMOR (Gz)
  Emax: 79 to 86%
hMOR (human MOR)
  Ki: 15 to 17 nM

## COc1ccsc1CNCC[C@@]1(c2ccccn2)CCOC2(CCCC2)C1 [TRV130]
MOR
  Nb33 recruitment efficacy (literature): 42%

## CC[C@@H]1CN2CC[C@@]3(O)C(=Nc4cccc(-c5ccoc5)c43)[C@@H]2C[C@@H]1/C(=C\OC)C(=O)OC [Compound 6 (SC13), Methyl(E)-2-((2S,3S,7aS,12bS)-3-ethyl-8-(furan-3-yl)-7a-hydroxy-1,2,3,4,6,7,7a,12b-octahydroindolo[2,3-a]quinolizin-2-yl)-3-methoxyacrylate]
Mice [1]; [7]
  respiratory effects (breath rate): no statistically significant respiratory effects
hMOR (GoA and GoB)
  Emax: 63 to 75%
hMOR
  EC50: 730 nM
[5]
  mean inhibition of evoked IPSCs: smaller
Mice [2]; [7]
  locomotor effect: no hyperlocomotion
Murine MOR
  EC50: 12 nM
hMOR (β-arrestin1)
  β-arrestin1 recruitment (BRET), words: failed to show recruitment
hMOR (β-arrestin2)
  β-arrestin2 recruitment (BRET), words: not measurable
  Emax: < 10%
DOR
  fold lower potency at DOR versus MOR, Gi-1 activation: ~ 100 fold
KOR
  fold lower potency at KOR versus MOR, Gi-1 activation: ~ 100 fold
hMOR (Gi-1)
  EC50: 145 nM
  Emax: 60 to 70%
hMOR (Gz)
  Emax: 79 to 86%
[6]
  antinociception in MOR KO mice: significantly reduced
[6]; p = 0.058
  antinociception in KOR KO mice: remained intact
[6]; p = 0.13
  antinociception in DOR KO mice: remained intact
C57BL/6J mice [4]
  place conditioning (CPP/CPA): no signs of CPP or CPA

## CC[C@@H]1CN2CC[C@@]3(O)C(=Nc4cccc(-c5ccccc5)c43)[C@@H]2C[C@@H]1/C(=C\OC)C(=O)OC [Compound 4, Methyl(E)-2-((2S,3S,7aS,12bS)-3-ethyl-7a-hydroxy-8-phenyl-1,2,3,4,6,7,7a,12b-octahydroindolo[2,3-a]quinolizin-2-yl)-3-methoxyacrylate]
hMOR (GoA and GoB)
  Emax: 63 to 75%
[5]
  mean inhibition of evoked IPSCs: smaller
Murine MOR
  Nb33 recruitment efficacy at murine MOR: 15–18%
hMOR (β-arrestin1)
  β-arrestin1 recruitment (BRET), words: failed to show recruitment
hMOR (β-arrestin2)
  β-arrestin2 recruitment (BRET), words: not measurable
  Emax: < 10%
hMOR (Gi-1)
  Emax: 60 to 70%
hMOR (Gz)
  Emax: 79 to 86%
hMOR (human MOR)
  Ki: 15 to 17 nM

## C[C@@H](Cc1ccsc1)NC(=O)NC[C@H](Cc1ccc(O)cc1)N(C)C [PZM21]
MOR
  Nb33 recruitment efficacy (literature): 38%
